Source: ChEMBL document CHEMBL1153377, “8-Bromo-9-alkyl adenine derivatives as tools for developing new adenosine A2A and A2B receptors ligands” (Bioorg Med Chem, 2009)

Key:
[1] = target: T1, Adenosine receptor A1 (Homo sapiens, UniProt P30542); experiment: Displacement of [3H]CCPA from human adenosine A1 receptor expressed in CHO cells; type: cell-based
T1 sequence (P30542 whole entry): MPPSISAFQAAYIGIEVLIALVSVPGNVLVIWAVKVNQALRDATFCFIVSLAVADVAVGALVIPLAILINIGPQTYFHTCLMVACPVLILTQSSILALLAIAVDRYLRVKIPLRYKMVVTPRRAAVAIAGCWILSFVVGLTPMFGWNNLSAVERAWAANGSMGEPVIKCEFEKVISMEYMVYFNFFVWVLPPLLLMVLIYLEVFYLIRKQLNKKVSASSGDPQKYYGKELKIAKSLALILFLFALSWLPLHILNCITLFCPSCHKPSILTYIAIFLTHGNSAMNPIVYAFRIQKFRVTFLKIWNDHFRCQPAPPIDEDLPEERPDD
In short: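 Membranes from CHO cells stably expressing human A1 receptor (1000 g spin to clear nuclei, then 100,000 g pellet, stored -80 °C in binding buffer). Competition binding with 1 nM [3H]CCPA; nonspecific binding defined with 1 mM theophylline. Ki calculated from competition curves.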

[2] = target: Adenosine receptor A2a (Homo sapiens, UniProt P29274); experiment: Displacement of [3H]NECA from human adenosine A2A receptor expressed in CHO cells; type: cell-based
Adenosine receptor A2a, sequence (P29274 whole entry): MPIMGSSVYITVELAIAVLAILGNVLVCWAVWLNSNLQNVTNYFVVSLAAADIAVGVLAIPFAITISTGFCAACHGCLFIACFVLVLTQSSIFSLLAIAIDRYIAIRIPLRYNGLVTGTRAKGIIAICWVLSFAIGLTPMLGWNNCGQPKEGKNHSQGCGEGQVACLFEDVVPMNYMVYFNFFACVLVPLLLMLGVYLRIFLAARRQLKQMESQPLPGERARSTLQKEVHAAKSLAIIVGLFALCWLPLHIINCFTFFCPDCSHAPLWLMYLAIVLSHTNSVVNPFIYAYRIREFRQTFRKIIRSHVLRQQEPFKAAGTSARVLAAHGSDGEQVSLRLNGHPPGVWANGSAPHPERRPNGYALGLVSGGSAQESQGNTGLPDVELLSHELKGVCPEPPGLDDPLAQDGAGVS
In short: (§1)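 CHO cells stably expressing human receptor; membranes from a two-step spin (1000 g, then 100,000 g), resuspended in binding buffer, stored -80 °C. Competition with [3H]NECA at 30 nM (A2A) or 10 nM (A3); nonspecific binding defined with […]. Ki derived from competition experiments.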

[3] = target: T2, Adenosine receptor A2b (Homo sapiens, UniProt P29275); experiment: Antagonist activity at human adenosine A2B receptor expressed in CHO cells assessed as inhibition of NECA-stimulated adenylyl cyclase activity; type: functional, cell-based
T2 sequence (P29275 whole entry): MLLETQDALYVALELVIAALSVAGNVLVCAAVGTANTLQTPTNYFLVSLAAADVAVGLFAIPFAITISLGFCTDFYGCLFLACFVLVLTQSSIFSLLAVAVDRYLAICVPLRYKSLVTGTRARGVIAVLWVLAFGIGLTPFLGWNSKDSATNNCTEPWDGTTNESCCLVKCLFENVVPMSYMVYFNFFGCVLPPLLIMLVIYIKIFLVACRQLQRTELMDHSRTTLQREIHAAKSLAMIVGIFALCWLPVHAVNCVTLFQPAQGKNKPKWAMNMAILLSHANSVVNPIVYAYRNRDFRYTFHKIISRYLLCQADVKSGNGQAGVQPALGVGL
In short: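 Membranes from CHO cells stably transfected with human A2B receptor, prepared by a single high-speed centrifugation of the homogenate, resuspended in 50 mM Tris/HCl pH 7.4 and used at once. Inhibition of NECA-stimulated adenylyl cyclase activity measured; IC50 converted to Ki by Cheng-Prusoff equation.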

[4] = target: T3, Adenosine receptor A3 (Homo sapiens, UniProt P0DMS8); experiment: Displacement of [3H]NECA from human adenosine A3 receptor expressed in CHO cells; type: cell-based; in short: as §1
T3 sequence (P0DMS8 whole entry): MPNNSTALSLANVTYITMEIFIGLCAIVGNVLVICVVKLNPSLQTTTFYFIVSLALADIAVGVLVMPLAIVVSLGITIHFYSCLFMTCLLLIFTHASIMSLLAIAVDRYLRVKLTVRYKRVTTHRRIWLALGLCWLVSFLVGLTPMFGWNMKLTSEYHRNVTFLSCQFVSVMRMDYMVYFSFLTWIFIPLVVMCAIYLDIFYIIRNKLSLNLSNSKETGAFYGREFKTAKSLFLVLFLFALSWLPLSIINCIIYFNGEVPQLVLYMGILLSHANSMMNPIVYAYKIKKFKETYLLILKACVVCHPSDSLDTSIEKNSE

SMILES | Ki [1] [µM] | Ki [2] [µM] | Ki [3] [µM] | Ki [4] [µM]
Nc1ncnc2c1nc(Br)n2Cc1ccccc1 | 6.7 | 6.1 | > 30 | ≥ 100
Nc1ncnc2c1ncn2C1CCCC1 | 10 | 1.8 | > 30 | 13
CCn1cnc2c(N)ncnc21 | 7.4 | 2.2 | > 30 | > 100
Nc1ncnc2c1ncn2CCc1ccccc1 | > 100 | 9.6 | > 30 | > 100
Nc1ncnc2c1ncn2CCCO | > 100 | 3.9 | > 30 | > 100
CC(C)n1c(Br)nc2c(N)ncnc21 | 0.83 | 0.074 | 1.1 | 15
Nc1ncnc2ncn(CCCO)c12 | > 100 | > 100 | > 30 | > 100
CC(C)n1cnc2ncnc(N)c21 | 20 | 12 | > 30 | > 100
CCCn1cnc2ncnc(N)c21 | > 100 | 18 | > 30 | > 100
Cn1cnc2ncnc(N)c21 | > 100 | > 100 | > 30 | > 100
CCCCn1cnc2c(N)ncnc21 | > 100 | 7.8 | > 30 | > 100
Nc1ncnc2c1nc(Br)n2C1CCCC1 | 1 | 1.9 | 0.86 | 4.2
CCn1cnc2ncnc(N)c21 | > 100 | 30 | > 30 | > 100
Nc1ncnc2c1ncn2C1CCC1 | 8.7 | 4.8 | 17 | 33
CCC(C)n1cnc2c(N)ncnc21 (stereo not given) | 34 | 16 | 19 | > 100
Nc1ncnc2ncn(CCO)c12 | > 100 | > 100 | > 30 | > 100
CCn1c(Br)nc2c(N)ncnc21 | 0.28 | 0.052 | 0.84 | 28
Nc1ncnc2c1ncn2C1CC1 | > 100 | 2.3 | > 30 | > 100
CC(C)Cn1cnc2ncnc(N)c21 | > 100 | > 100 | > 30 | > 100
Nc1ncnc2c1nc(Br)n2CCO | 1.5 | 0.62 | 2.8 | > 100
CC(C)Cn1c(Br)nc2c(N)ncnc21 | 4.9 | 6 | 4.2 | 15
Nc1ncnc2c1nc(Br)n2C1CCCCCC1 | > 100 | > 100 | > 30 | > 100
Nc1ncnc2ncn(CC(O)CO)c12 (stereo not given) | > 100 | > 100 | > 30 | > 100
CCCn1cnc2c(N)ncnc21 | 9.4 | 9.6 | 1.7 | ≥ 100
CCC(C)n1cnc2ncnc(N)c21 (stereo not given) | > 100 | > 100 | > 30 | > 100

SMILES | Ki [1] [µM] | Ki [2] [µM] | Ki [3] [µM] | Ki [4] [µM]
Nc1ncnc2c1nc(Br)n2CCCO | 1 | 0.085 | 5.1 | 3.2
CC(O)Cn1cnc2ncnc(N)c21 (stereo not given) | > 100 | > 100 | > 30 | > 100
CC(O)Cn1c(Br)nc2c(N)ncnc21 (stereo not given) | 2.9 | 1.1 | 0.64 | ≥ 100
Nc1ncnc2c1nc(Br)n2CCc1ccccc1 | 12 | 4.9 | > 30 | > 30
CC(C)Cn1cnc2c(N)ncnc21 | > 100 | > 100 | > 30 | > 100
CC(O)Cn1cnc2c(N)ncnc21 (stereo not given) | 29 | 3.1 | > 30 | > 100
CCCCn1c(Br)nc2c(N)ncnc21 | 3.2 | 0.73 | 5.6 | > 100
Nc1ncnc2c1nc(Br)n2CC(O)CO (stereo not given) | 16 | 4 | 7.1 | ≥ 100
CCCn1c(Br)nc2c(N)ncnc21 | 1.1 | 0.3 | 0.2 | ≥ 100
C=CCn1c(Br)nc2c(N)ncnc21 | 8.4 | 0.73 | 4.6 | 20
C=CCCn1c(Br)nc2c(N)ncnc21 | 4.9 | 1.6 | > 30 | > 100
CCC(C)n1c(Br)nc2c(N)ncnc21 (stereo not given) | 3.1 | 0.39 | 1.2 | 15
Cn1c(Br)nc2c(N)ncnc21 | 0.57 | 0.12 | 0.72 | > 100
C=CCCn1cnc2c(N)ncnc21 | > 100 | 8.5 | > 30 | > 100
Nc1ncnc2c1nc(Br)n2C1CCC1 | 2.2 | 0.66 | 4.1 | 6.2
Nc1ncnc2c1nc(Br)n2C1CCCCC1 | 4.6 | 15 | > 30 | 11
Nc1ncnc2c1ncn2C1CCCCCC1 | > 100 | 11 | > 30 | > 100
Nc1ncnc2c1ncn2C1CCCCC1 | > 100 | > 100 | > 30 | > 100
Nc1ncnc2nc(Br)[nH]c12 | 33 | 3.2 | > 30 | > 10
Cn1cnc2c(N)ncnc21 | 12 | – | > 30 | > 100
CC(C)n1cnc2c(N)ncnc21 | 4.3 | 4.1 | 16 | > 100
Nc1ncnc2c1ncn2CCO | 29 | 11 | > 30 | > 100
Nc1ncnc2c1ncn2Cc1ccccc1 [9-BENZYL-9H-ADENINE] | > 100 | 8.5 | > 30 | > 100
Nc1ncnc2c1ncn2C[C@H](O)CO [(S)-DHPA] | > 100 | 8.5 | > 30 | > 100
